27 compounds from ChEMBL document CHEMBL1154472, “Synthesis and anti-HIV-1 integrase activities of 3-aroyl-2,3-dihydro-1,1-dioxo-1,4,2-benzodithiazines” (Eur J Med Chem, 2009) can be followed below.

The IC50 is the midpoint of a concentration-inhibition curve.

Each structure is given as a SMILES string.

The target in assay [1] is T1, Human immunodeficiency virus type 1 integrase (Human immunodeficiency virus 1, UniProt Q7ZJM1). Description: Inhibition of HIV1 integrase strand transfer activity in presence of magnesium. The gist of the method:
(§1)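 Wild-type HIV-1 IN (200 nM final), expressed in E. coli BL21(DE3)pLysS, was preincubated with inhibitor for 30 min at 30 °C in HEPES/MOPS buffer containing glycerol, BSA and 10% DMSO, with Mg2+ as the cofactor. IC50 was derived.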

The target of assay [2] is T2, Human immunodeficiency virus type 1 integrase (Human immunodeficiency virus 1, UniProt Q7ZJM1, H114A). The assay is described as follows: Inhibition of HIV1 integrase H114A mutant 3'-end processing activity.
In assay [3] the target is T1, Human immunodeficiency virus type 1 integrase. Description: Inhibition of HIV1 integrase strand transfer activity. The method, boiled down:
(§2)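 Wild-type HIV-1 IN, expressed in E. coli BL21(DE3)pLysS after 1 mM IPTG induction, was preincubated at 200 nM final with inhibitor at 30 °C for 30 min. The buffer held 50 mM NaCl, HEPES pH 7.5, 10% glycerol, 7.5 mM MnCl2, 0.1 mg/ml BSA, 10 mM 2-mercaptoethanol, 10% DMSO and 25 mM MOPS pH 7.2. IC50 was taken from the reaction.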

The target in assay [4] is T3, Human immunodeficiency virus type 1 integrase (Human immunodeficiency virus 1, UniProt Q7ZJM1, Y99S). The assay is described as follows: Inhibition of HIV1 integrase Y99S mutant strand transfer activity.
Assay [5] addresses T1, Human immunodeficiency virus type 1 integrase. The assay is described as follows: Inhibition of HIV1 integrase 3'-end processing activity in presence of magnesium. The gist of the method: as §1
Assay [6] concerns the target T3, Human immunodeficiency virus type 1 integrase. The assay is described as follows: Inhibition of HIV1 integrase Y99S mutant 3'-end processing activity.
In assay [7] the target is T1, Human immunodeficiency virus type 1 integrase. Description: Inhibition of HIV1 integrase 3'-end processing activity. The method, boiled down: as §2
The target of assay [8] is T2, Human immunodeficiency virus type 1 integrase. Description: Inhibition of HIV1 integrase H114A mutant strand transfer activity.

T2 sequence (Q7ZJM1 entry or part of it H114A): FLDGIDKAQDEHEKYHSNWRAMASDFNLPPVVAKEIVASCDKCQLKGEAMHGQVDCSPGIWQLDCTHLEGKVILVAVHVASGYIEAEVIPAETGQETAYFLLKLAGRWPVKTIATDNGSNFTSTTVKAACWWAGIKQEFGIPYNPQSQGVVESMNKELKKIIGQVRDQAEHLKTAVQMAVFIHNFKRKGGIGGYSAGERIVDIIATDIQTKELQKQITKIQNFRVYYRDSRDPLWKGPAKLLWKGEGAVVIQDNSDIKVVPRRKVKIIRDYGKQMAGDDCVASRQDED
T3 sequence (Q7ZJM1 entry or part of it Y99S): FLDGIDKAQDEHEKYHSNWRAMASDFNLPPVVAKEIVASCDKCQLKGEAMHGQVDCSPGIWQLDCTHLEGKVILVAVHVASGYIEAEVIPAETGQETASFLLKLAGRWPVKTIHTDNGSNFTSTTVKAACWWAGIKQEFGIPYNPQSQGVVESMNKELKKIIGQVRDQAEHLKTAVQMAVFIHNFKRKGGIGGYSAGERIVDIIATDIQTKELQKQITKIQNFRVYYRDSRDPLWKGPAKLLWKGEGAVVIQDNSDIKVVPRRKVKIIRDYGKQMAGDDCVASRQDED
T1 sequence (Q7ZJM1 whole entry): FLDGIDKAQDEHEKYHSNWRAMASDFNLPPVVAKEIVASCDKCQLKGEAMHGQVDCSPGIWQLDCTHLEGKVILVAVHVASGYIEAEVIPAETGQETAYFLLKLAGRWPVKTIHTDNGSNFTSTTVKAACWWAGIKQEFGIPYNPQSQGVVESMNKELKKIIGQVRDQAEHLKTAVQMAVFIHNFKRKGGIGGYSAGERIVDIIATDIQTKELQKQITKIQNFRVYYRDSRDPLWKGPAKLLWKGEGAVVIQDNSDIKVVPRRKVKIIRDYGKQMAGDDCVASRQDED

For the compound `Cc1cc2c(cc1Cl)SC(C(=O)c1ccccc1)NS2(=O)=O` (centres undefined), the IC50 in assay [1] turned out to be 27 µM; in assay [2], 15 µM; in assay [3], 5 µM; in assay [4] it was 18 µM; in assay [5] it was 60 µM; in assay [6], 90 µM. Also, the results for the IC50 in assay [7] and in assay [8] were 7 µM and 9 µM, respectively.

As to `Cc1cc2c(cc1Cl)SC(C(=O)c1ccccc1)=NS2(=O)=O`, the IC50 is 15 µM in assay [2]; 12 µM in assay [3]; 18 µM in assay [4]; 90 µM in assay [6]; 12 µM in assay [7]; 9 µM in assay [8].

Regarding `Cc1cc(Cl)cc2c1S(=O)(=O)NC(C(=O)c1ccc(Cl)cc1)S2` (centres undefined), the IC50 in assay [3] is 14 µM; in assay [7], 23 µM.

For `O=C(c1ccc(Cl)cc1)C1NS(=O)(=O)c2ccc(Cl)cc2S1` (centres undefined), the IC50 in assay [1] is 25 µM; in assay [2] it was 20 µM; in assay [3], 4 µM; in assay [4] it was 20 µM; in assay [5], 51 µM; in assay [6], 100 µM. Further, the values for the IC50 in assay [7] and in assay [8] were 8 µM and 18 µM, respectively.

For `Cc1cc(Cl)cc2c1S(=O)(=O)NC(C(=O)c1ccc(Cl)c(Cl)c1)S2` (centres undefined), the IC50 in assay [3] was determined as 14 µM; in assay [7] it was 20 µM.

In the case of `Cc1cc(Cl)cc2c1S(=O)(=O)NC(C(=O)c1ccc3ccccc3c1)S2` (centres undefined), the IC50 came out at 51 µM in assay [1]; 33 µM in assay [2]; 6 µM in assay [3]; 23 µM in assay [4]; 83 µM in assay [5]; 70 µM in assay [6]. Moreover, the IC50 stood at 9 µM in assay [7] and 23 µM in assay [8].

Turning to `Cc1cc(Cl)cc2c1S(=O)(=O)N=C(C(=O)c1ccc(Cl)cc1)S2`, the IC50 in assay [3] was 25 µM; in assay [7], 22 µM.

On to `Cc1cc(Cl)cc2c1S(=O)(=O)N=C(C(=O)c1ccc(Cl)c(Cl)c1)S2`, for which the IC50 stood at 25 µM in assay [3] and 17 µM in assay [7].

With `COc1ccc(C(=O)C2NS(=O)(=O)c3cc(C)c(Cl)cc3S2)cc1` (centres undefined), the results for the IC50 in assay [3] and in assay [7] were 17 µM and 38 µM, respectively.

On to `O=C(c1ccc(Cl)c(Cl)c1)C1NS(=O)(=O)c2ccc(Cl)cc2S1` (centres undefined), for which the IC50 worked out at 25 µM in assay [1]; 18 µM in assay [2]; 5 µM in assay [3]; 20 µM in assay [4]; 58 µM in assay [5]; 90 µM in assay [6]. Moreover, the IC50 in assay [7] turned out to be 9 µM; in assay [8], 18 µM.

Regarding `Cc1cc2c(cc1Cl)SC(C(=O)c1ccc(Cl)c(Cl)c1)NS2(=O)=O` (centres undefined), the IC50 in assay [3] worked out at 10 µM; in assay [7] it was 20 µM.

For `Cc1cc2c(cc1Cl)SC(C(=O)c1ccc(Cl)cc1)=NS2(=O)=O`, the half-maximal inhibitory concentration (IC50) in assay [2] is 18 µM; in assay [3] it was 65 µM; in assay [4], 20 µM; in assay [6], 90 µM; in assay [7], 30 µM; in assay [8] it was 16 µM.

For the compound `Cc1cc2c(cc1Cl)SC(C(=O)c1cccc([N+](=O)[O-])c1)=NS2(=O)=O`, the results for the IC50 in assay [3] and in assay [7] were 50 µM and 57 µM, respectively.

With `Cc1cc2c(cc1Cl)SC(C(=O)c1ccc(Cl)c(Cl)c1)=NS2(=O)=O`, the values for the half-maximal inhibitory concentration (IC50) in assay [3] and in assay [7] were 7 µM and 15 µM, respectively.

For the compound `Cc1cc2c(cc1Cl)SC(C(=O)c1ccc3ccccc3c1)=NS2(=O)=O`, the IC50 in assay [3] is 3 µM; in assay [7] it was 28 µM.

In the case of `Cc1cc2c(cc1Cl)SC(C(=O)c1ccc(Br)cc1)NS2(=O)=O` (centres undefined), the results for the IC50 in assay [3] and in assay [7] were 3 µM and 4 µM, respectively.

On to `Cc1cc2c(cc1Cl)SC(C(=O)c1cccc([N+](=O)[O-])c1)NS2(=O)=O` (centres undefined), for which the IC50 was 28 µM in assay [3] and 32 µM in assay [7].

Turning to `Cc1cc(Cl)cc2c1S(=O)(=O)N=C(C(=O)c1ccc3ccccc3c1)S2`, the IC50 was 33 µM in assay [2]; 7 µM in assay [3]; 23 µM in assay [4]; 70 µM in assay [6]; 22 µM in assay [7]; 23 µM in assay [8].

On to `O=C(C1=NS(=O)(=O)c2ccc(Cl)cc2S1)c1ccc(Cl)c(Cl)c1`, for which the IC50 in assay [2] was found to be 18 µM; in assay [3] it was 124 µM; in assay [4] it was 20 µM; in assay [6] it was 90 µM; in assay [7], 61.2 µM; in assay [8], 18 µM.

On to `O=C(C1=NS(=O)(=O)c2ccc(Cl)cc2S1)c1ccc2ccccc2c1`, for which the IC50 in assay [2] is 9 µM; in assay [3] it was 8 µM; in assay [4], 15 µM; in assay [6], 100 µM; in assay [7], 8 µM; in assay [8], 15 µM.

Regarding `COc1ccc(C(=O)C2=NS(=O)(=O)c3cc(C)c(Cl)cc3S2)cc1`, the IC50 in assay [3] came to 33 µM; in assay [7], 30 µM.

For the compound `O=C(c1ccc2ccccc2c1)C1NS(=O)(=O)c2ccc(Cl)cc2S1` (centres undefined), the IC50 came to 28 µM in assay [1]; 9 µM in assay [2]; 3 µM in assay [3]; 15 µM in assay [4]; 55 µM in assay [5]; 100 µM in assay [6]. For the same compound, the IC50 turned out to be 8 µM in assay [7] and 15 µM in assay [8].

For `O=C(c1ccc(Cl)c(Cl)c1)C1NS(=O)(=O)c2ccccc2S1` (centres undefined), the results for the IC50 in assay [3] and in assay [7] were 15 µM and 22 µM, respectively.

Regarding `Cc1cc2c(cc1Cl)SC(C(=O)c1ccc(Cl)cc1)NS2(=O)=O` (centres undefined), the half-inhibitory concentration (IC50) amounted to 40 µM in assay [1]; 18 µM in assay [2]; 4 µM in assay [3]; 20 µM in assay [4]; 63 µM in assay [5]; 90 µM in assay [6]. In addition, the IC50 came to 6 µM in assay [7] and 16 µM in assay [8].

In the case of `Cc1cc2c(cc1Cl)SC(C(=O)c1ccc3ccccc3c1)NS2(=O)=O` (centres undefined), the concentration for half-maximal inhibition (IC50) in assay [3] amounted to 30 µM; in assay [7], 57 µM.

On to `O=C(C1=NS(=O)(=O)c2ccc(Cl)cc2S1)c1ccc(Cl)cc1`, for which the IC50 came out at 20 µM in assay [2]; 90 µM in assay [3]; 20 µM in assay [4]; 100 µM in assay [6]; 100 µM in assay [7]; 18 µM in assay [8].

As for `Cc1cc2c(cc1Cl)SC(C(=O)c1ccc(Br)cc1)=NS2(=O)=O`, the IC50 in assay [3] and in assay [7] was 30 µM throughout.
